The conditions of data set [1]: cited from earlier work; for IC50, inhibition of oxidation of DPPH: from P. latifolia leaves. (In general: The DPPH test is a chemical assay of radical scavenging.)
The next data set deals with MCF-7. Kind of data set: MTT antiproliferative. The format is cell-based. Conditions: Homo sapiens, MCF7, read-out: Cytotoxicity (IC50 μM) MCF-7.
A further data set is described as follows: MTT antiproliferative. The format is cell-based. As to conditions: human, MCF-10A cells (normal breast cell line).
Data set [2] is described as follows: DPPH radical scavenging activity assay. As to conditions: 30 min, room temperature, ethanol. The essentials:
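Test compound in absolute ethanol (2–100 μg mL−1; 40 μg mL−1 for screening), 1 mL mixed with 2 mL of freshly prepared DPPH (20 μg mL−1 in absolute ethanol). Incubated 30 min at room temperature in the dark, then absorbance read at 517 nm against an absolute ethanol blank. Ascorbic acid as positive control. % scavenging from blank versus sample absorbance; IC50 by nonlinear regression.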

Another data set relates to MDA-MB-231 cells. Kind of data set: Wound-healing scratch. The format is cell-based, human. Conditions: MDA-MB-231, 10 μM, HGF-induced, 24 h. Summed up:
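MDA-MB-231 cells grown overnight to confluent monolayers, scratched with a pipette tip, washed twice with PBS, then fresh RPMI. Test compound (10 μM, from 10 mM DMSO stock; DMSO ≤0.1%) added in serum-free defined medium with […] HGF, in triplicate, for 24 h. Cells fixed and Giemsa-stained; wound width imaged at 0 and 24 h. % migration calculated relative to DMSO control.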

One may read the IC50 as the concentration that inhibits the measured activity by half.

Values after ≈ are worked out from the molar mass of the structure shown.

Take `COc1cc(C2Oc3c(OC)cc(C=CC=O)cc3C(O)C2O)ccc1O` (centres unmarked) [4′-hydroxy-8,3′-dimethoxy-6-acroleinylflavan-3,4-diol]: the “IC50, inhibition of oxidation of DPPH” value in data set [1] was 22.5 µg/mL.

As to `CC(CO)c1cc2c(c(O)c1O)C1=CC(=O)CC(C)(C)C1(C)C=C2` (centres unmarked) [11,12,16-trihydroxy-2-oxo-5-methyl-10-demethyl-abieta-1,[10] and 6,8,11,13-pentene], the “IC50 towards DPPH assay” value in data set [1] (from P. serratifolia) is 20.4 ± 1.3 µg/mL (≈ 62.1 µM).

For `C[C@@H]1O[C@@H](O[C@@H]2[C@@H](O)[C@H](OCCc3ccc(O)c(O)c3)O[C@H](CO)[C@H]2OC(=O)/C=C/c2ccc(O)c(O)c2)[C@H](O)[C@H](O)[C@H]1O` [Compound 5, verbascoside], the half-maximal inhibitory concentration (IC50) in the data set with MCF-7 amounted to 10.5 ± 0.52 µM. In addition, the midpoint of inhibition in “MTT antiproliferative”, the IC50 at 48 h, lay at 13.9 ± 0.69 µM. Further, the “IC50, DPPH radical scavenging” value in data set [2] was 17.50 ± 1.3 µg/mL (≈ 28 µM).

In the case of `CC1(C)CC[C@]2(C(=O)O)CC[C@]3(C)C(=CC[C@@H]4[C@@]5(C)CC[C@H](O)C(C)(C)[C@@H]5CC[C@]43C)[C@@H]2C1` [Compound 10, oleanolic acid], the “cell migration inhibition in wound-healing assay” value in the data set with MDA-MB-231 cells is “suppressed”.

As for `O=C1O[C@H]([C@@H](O)CO)C(O)=C1O` [L-ascorbic acid, reference compound], in data set [2], the “IC50, DPPH radical scavenging” value came out at 10 ± 0.3 µg/mL (≈ 56.8 µM).

As for `O=C1C[C@@H](c2ccc(O)cc2)Oc2cc(O)cc(O)c21` [naringenin], the “IC50, inhibition of oxidation of DPPH” value in data set [1] is 16.0 µg/mL.

Source of the values: PMC9050340 (RSC Advances, 2020).
